Test results from ChEMBL document CHEMBL2385006, “Fluorogenic sialic acid glycosides for quantification of sialidase activity upon unnatural substrates” (Bioorg Med Chem Lett, 2013).
Activity calls are given as the source filed them. The rule behind the calls is not given here.

Legend:
[1] = tested on: Clostridium perfringens; assay: Activity at Clostridium perfringens sialidase assessed as 4-methylumbelliferyl released at 125 uM for 1 hr by fluorescence assay relative to 4-Methylcoumarin-7-yl 5-acetamido-3,5-dideoxy-alpha-D-glycero-D-galacto-2-nonulopyranosidonic acid
Procedure, shortened: (§1)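 Purified recombinant C. perfringens sialidase (0.05 mU) in acetate buffer pH 4.5 incubated 1 h at 37°C with 0.125 mM 4MU glycoside; parallel reactions with 0.1 mM DANA. Reaction brought to pH 10.7 with glycine buffer; fluorescence read at ex 365/em 450 nm. Relative values compare fluorescence with that of the natural Neu5Ac substrate. At least biological triplicate; standard deviations.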

[2] = tested on: HL-60; assay: Activity at sialidase in human HL60 cells assessed as increase in 4-methylumbelliferyl release at 125 uM after 2 hrs by fluorescence assay in presence of DANA; type: cell-based
Procedure, shortened: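 Same whole-cell set-up: HL60 cells in acetate buffer pH 4.5 with 0.125 mM 4MU glycoside, 2 h, 37 °C, together with 0.1 mM of the non-specific sialidase inhibitor DANA. The mixture was adjusted to pH 10.7 with glycine buffer before fluorescence reading (ex 365/em 450 nm). At least biological triplicate; standard deviations shown.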

[3] = tested on: HL-60; assay: Activity at sialidase in human HL60 cells assessed as increase in 4-methylumbelliferyl release at 125 uM after 2 hrs by fluorescence assay relative to 4-Methylcoumarin-7-yl 5-acetamido-3,5-dideoxy-alpha-D-glycero-D-galacto-2-nonulopyranosidonic acid; type: cell-based
Procedure, shortened: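 Whole HL60 cells suspended in acetate buffer pH 4.5, treated 2 h at 37°C with 0.125 mM 4MU glycoside; parallel wells with 0.1 mM DANA. Stopped with glycine buffer pH 10.7, fluorescence read immediately (ex 365/em 450 nm). Fluorescence increase over background compared with the natural Neu5Ac substrate. At least biological triplicate; standard deviations.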

[4] = tested on: Clostridium perfringens; assay: Activity at Clostridium perfringens sialidase assessed as 4-methylumbelliferyl released at 125 uM for 1 hr by fluorescence assay; procedure, shortened: as §1
[5] = tested on: HL-60; assay: Activity at sialidase in human HL60 cells assessed as decrease in 4-methylumbelliferyl release at 125 uM after 2 hrs by fluorescence assay; type: cell-based
Procedure, shortened: (§2)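 Whole HL60 cells suspended in acetate buffer (pH 4.5) were incubated with 0.125 mM 4-methylumbelliferyl sialoside for 2 h at 37 °C. The reaction was stopped by raising the pH to 10.7 with glycine buffer, and released 4MU was read at once (ex 365 nm, em 450 nm). Values are means with standard deviations from at least biological triplicate.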

[6] = tested on: HL-60; assay: Activity at sialidase in human HL60 cells assessed as decrease in 4-methylumbelliferyl release at 125 uM after 2 hrs by fluorescence assay relative to 4-Methylcoumarin-7-yl 5-acetamido-3,5-dideoxy-alpha-D-glycero-D-galacto-2-nonulopyranosidonic acid; type: cell-based; design: scale not given: the % may be the effect or the level left
Procedure, shortened: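 Intact HL60 cells in pH 4.5 acetate buffer were exposed to 0.125 mM glycoside for 2 h at 37 °C. Glycine buffer (pH 10.7) was then added, and fluorescence was measured (ex 365, em 450 nm). The increase over background was expressed relative to the natural N-acetyl 4MU sialoside run the same way. At least biological triplicate, with standard deviations.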

[7] = tested on: HL-60; assay: Activity at sialidase in human HL60 cell lysate assessed as 4-methylumbelliferyl released at 125 uM for 2 hrs followed by washout by fluorescence assay; type: cell-based
Procedure, shortened: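 To test uptake, HL60 cells were incubated 2 h with the 4MU sialoside, then washed thoroughly to remove free 4MU and substrate. The cells were resuspended in cell lysis buffer, and the fluorescence of the lysate was read against empty wells without cells or compound.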

[8] = tested on: HL-60; assay: Activity at sialidase in human HL60 cells assessed as increase in 4-methylumbelliferyl release at 125 uM after 2 hrs by fluorescence assay; type: cell-based; procedure, shortened: as §2

| Compound | Activity [1] | Activity [2] | Activity [3] [%] | Activity [4] | Activity [5] | Activity [6] [%] | Activity [7] | Activity [8] |
| --- | --- | --- | --- | --- | --- | --- | --- | --- |
| CC(F)(F)F.Cc1cc(=O)oc2cc(O[C@]3(C(=O)O)C[C@H](O)[C@@H](NC(=O)CO)[C@H]([C@H](O)[C@H](O)CO)O3)ccc12 | 6% | inactive | 20 |  |  |  |  |  |
| Cc1cc(=O)oc2cc(O[C@]3(C(=O)O)C[C@H](O)[C@@H](NC(=O)CF)[C@H]([C@H](O)[C@H](O)CO)O3)ccc12 | 6% | inactive | 50 |  |  |  |  |  |
| Cc1cc(=O)oc2cc(O[C@]3(C(=O)O)C[C@H](O)[C@@H](NC(=O)CCC(F)(F)F)[C@H]([C@H](O)[C@H](O)CO)O3)ccc12 |  | inactive |  | inactive | Active |  |  |  |
| Cc1cc(=O)oc2cc(O[C@]3(C(=O)O)C[C@H](O)[C@@H](NC(=O)CC(F)(F)F)[C@H]([C@H](O)[C@H](O)CO)O3)ccc12 | Active | inactive |  |  | Active |  |  |  |
| Cc1cc(=O)oc2cc(O[C@]3(C(=O)O)C[C@H](O)[C@@H](NC(=O)C(C)C)[C@H]([C@H](O)[C@H](O)CO)O3)ccc12 | Active | inactive |  |  |  | 60 |  |  |
| CC(=O)N[C@H]1[C@H]([C@H](O)[C@H](O)CO)O[C@@](Oc2ccc3c(C)cc(=O)oc3c2)(C(=O)O)C[C@@H]1O |  | inactive |  | Active |  |  | inactive | Active |
